# Test results: ChEMBL document CHEMBL1136003, “2-Amino-3-aroyl-4,5-alkylthiophenes: agonist allosteric enhancers at human A(1) adenosine receptors” (J Med Chem, 2002)
# Target: T1, Adenosine receptor A1 (Homo sapiens) (UniProt P30542)
# T1 sequence (whole entry): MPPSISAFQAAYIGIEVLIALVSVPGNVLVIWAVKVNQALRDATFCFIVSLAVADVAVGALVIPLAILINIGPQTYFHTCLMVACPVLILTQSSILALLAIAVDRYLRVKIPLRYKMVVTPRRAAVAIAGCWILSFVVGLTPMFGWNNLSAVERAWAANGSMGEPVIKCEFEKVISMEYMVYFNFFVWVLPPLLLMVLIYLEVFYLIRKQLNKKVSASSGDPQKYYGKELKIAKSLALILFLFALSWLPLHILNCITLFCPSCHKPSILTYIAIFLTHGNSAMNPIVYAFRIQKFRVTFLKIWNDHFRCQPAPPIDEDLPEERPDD
# Experiment: Allosteric enhancer activity score measured by its ability to stabilize the agonist-receptor-G protein ternary complex at a concentration of 100 uM
# Assay type: functional
# Conditions: not given
# In short: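 Candidate enhancer added (100 µM) for 5 min, then dissociation started with 8-cyclopentyltheophylline plus GTPγS. Residual bound agonist after 10 min counted by filtration. Score = 100 × (B − Bo)/(Beq − Bo).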
row,Compound,AE Score [%]
1,Cc1sc(N)c(C(=O)c2ccc(-c3ccccc3)cc2)c1C,12
2,Nc1sc2c(c1C(=O)c1ccc(F)cc1)CCC2,22
3,Nc1sc2c(c1C(=O)c1cccc(F)c1)CCC2,16
4,Nc1sc2c(c1C(=O)c1ccc(I)cc1)CCCCC2,96
5,Nc1sc2c(c1C(=O)c1ccc(Cl)cc1)CCC2,70
6,Nc1sc2c(c1C(=O)c1cccc(Br)c1)CCCCC2,78
7,Cc1sc(C(=O)O)c(C(=O)c2ccccc2)c1C,0
8,CCOC(=O)c1c(N)sc2c1CCCCC2,0.3
9,COc1ccc(C(=O)c2c(N)sc3c2CCCCC3)cc1,85
10,Nc1sc2c(c1C(=O)c1cccc(Cl)c1)CCC2,13
11,Nc1sc2c(c1C(=O)c1ccc(-c3ccccc3)cc1)CCC2,38
12,Nc1sccc1C(=O)c1ccc(Br)cc1,0.8
13,COc1cccc(C(=O)c2c(N)sc3c2CCCCC3)c1,99
14,Nc1sccc1C(=O)c1ccccc1,0.2
15,Cc1sc(C(=O)O)c(C(=O)c2cccc(C(F)(F)F)c2)c1C,0
16,Nc1sc2c(c1C(=O)c1ccc(I)cc1)CCCC2,86
17,Cc1sc(N)c(C(=O)c2cccc(F)c2)c1C,0
18,Cc1cc(C)c(C(=O)c2c(N)sc(C)c2C)c(C)c1,0
19,Nc1sc2c(c1C(=O)c1ccc3ccccc3c1)CCCC2,86
20,Nc1sc2c(c1C(=O)c1cccc(I)c1)CCCCC2,86

row,Compound,AE Score [%]
1,Nc1sccc1C(=O)c1ccc2ccccc2c1,3.2
2,Cc1cccc(C(=O)c2c(N)sc(C)c2C)c1,18
3,Nc1sc2c(c1C(=O)c1ccc(Cl)cc1)CCCC2,68
4,Nc1sc2c(c1C(=O)c1cccc(Cl)c1)CCCC2,70
5,Nc1sccc1C(=O)c1cccc(Cl)c1,0
6,Nc1sc2c(c1C(=O)c1ccc3ccccc3c1)CCCCC2,75
7,Cc1sc(C(=O)O)c(C(=O)c2ccc(-c3ccccc3)cc2)c1C,0
8,Nc1sc2c(c1C(=O)c1ccc(Br)cc1)CCC2,62
9,Nc1sc2c(c1C(=O)c1ccc(C3CCCCC3)cc1)CCCCC2,77
10,Nc1sc2c(c1C(=O)c1ccc(C3CCCCC3)cc1)CCCC2,99
11,Nc1sc2c(c1C(=O)c1ccc3ccccc3c1)CCC2,31
12,Nc1sccc1C(=O)c1ccc(Cl)cc1,0
13,N#Cc1ccc(C(=O)c2c(N)sc3c2CCCC3)cc1,19
14,Nc1sc2c(c1C(=O)c1cccc(F)c1)CCCC2,22
15,Nc1sc2c(c1C(=O)c1ccc(Br)cc1)CCCC2,83
16,Cc1sc(N)c(C(=O)c2cccc(Cl)c2)c1C,14
17,CCOC(=O)c1c(N)sc2c1CCCC2,3.5
18,CCOC(=O)c1c(N)sc2c1CCC2,0.4
19,Nc1sccc1C(=O)c1cccc(F)c1,0
20,Nc1sc2c(c1C(=O)c1ccc(Cl)cc1)CCCCC2,65

row,Compound,AE Score [%]
1,Nc1sc2c(c1C(=O)c1cccc(Cl)c1)CCCCC2,65
2,Nc1sc2c(c1C(=O)c1ccc(-c3ccccc3)cc1)CCCCC2,88
3,Nc1sccc1C(=O)c1cccc(Br)c1,0.2
4,Cc1ccc(C(=O)c2c(N)sc3c2CCCC3)cc1,19
5,Nc1sc2c(c1C(=O)c1cccc(Br)c1)CCCC2,49
6,Nc1sc2c(c1C(=O)c1ccc(F)cc1)CCCC2,17
7,Nc1sccc1C(=O)c1ccc(Cl)c(Cl)c1,1.7
8,Nc1sc2c(c1C(=O)c1cccc3ccccc13)CCCCC2,81
9,Nc1sc2c(c1C(=O)c1ccc(Br)cc1)CCCCC2,86
10,Cc1sc(N)c(C(=O)c2cccc(Br)c2)c1C,16
11,Nc1sc2c(c1C(=O)c1ccccc1)CCCC2,19
12,Nc1sc2c(c1C(=O)c1cccc(Br)c1)CCC2,68
13,Nc1sc2c(c1C(=O)c1ccccc1)CCC2,20
14,Nc1sccc1C(=O)c1ccc(F)cc1,0
15,Nc1sc2c(c1C(=O)c1ccc(F)cc1)CCCCC2,22
16,Cc1sc(N)c(C(=O)c2cccc(C(F)(F)F)c2)c1C,19
17,Nc1sc2c(c1C(=O)c1ccc(-c3ccccc3)cc1)CCCC2,33
18,Nc1sc2c(c1C(=O)c1ccccc1)CCCCC2,13
19,Cc1sc(N)c(C(=O)c2ccccc2)c1C,9

# Target: T1, Adenosine receptor A1 (Homo sapiens)
# Experiment: Inhibition of [3H]CPX binding to membrane of CHO-K cells stably expressing human adenosine A1 receptors.
# Assay type: cell membranes
# Parameters: concentration or dose not given beside the values
# Conditions: concentration not given here
# In short: (§1)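 Triplicate assays with membranes (15 µg protein) from CHO-K cells expressing human A1AR. Buffer was 10 mM HEPES pH 7.4 with 1 mM EDTA, adenosine deaminase 1 u/mL, [3H]CPX (4 nM in membrane aliquot), and enhancer added as 200 µM in 10% DMSO. Footnote gives enhancer at 100 µM. NECA defined nonspecific binding. Incubated 3 h at room temperature, then filtered and counted.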
row,Compound,inhibition [%]
1,Nc1sc2c(c1C(=O)c1ccc(I)cc1)CCCCC2,9
2,Nc1sc2c(c1C(=O)c1cccc(Br)c1)CCCCC2,7
3,CCOC(=O)c1c(N)sc2c1CCCCC2,38
4,COc1cccc(C(=O)c2c(N)sc3c2CCCCC3)c1,13
5,Nc1sc2c(c1C(=O)c1ccc(I)cc1)CCCC2,62
6,Nc1sc2c(c1C(=O)c1ccc(Cl)cc1)CCCC2,69
7,Nc1sc2c(c1C(=O)c1ccc(C3CCCCC3)cc1)CCCC2,47
8,Nc1sc2c(c1C(=O)c1ccc3ccccc3c1)CCC2,21
9,N#Cc1ccc(C(=O)c2c(N)sc3c2CCCC3)cc1,21
10,Nc1sc2c(c1C(=O)c1ccc(Br)cc1)CCCC2,61
11,CCOC(=O)c1c(N)sc2c1CCCC2,53
12,Nc1sc2c(c1C(=O)c1cccc(Cl)c1)CCCCC2,10
13,Cc1ccc(C(=O)c2c(N)sc3c2CCCC3)cc1,36
14,Nc1sc2c(c1C(=O)c1ccc(F)cc1)CCCC2,56
15,Nc1sc2c(c1C(=O)c1ccc(Br)cc1)CCCCC2,7
16,Nc1sc2c(c1C(=O)c1ccccc1)CCCC2,42
17,Nc1sc2c(c1C(=O)c1ccccc1)CCCCC2,68

# Target: T1, Adenosine receptor A1 (Homo sapiens)
# Experiment: Inhibition of [3H]CPX binding to CHO-K cell membrane expressing human Adenosine A1 receptor
# Assay type: cell membranes
# Parameters: concentration or dose not given beside the values
# Conditions: concentration not given here
# In short: as §1
row,Compound,inhibition [%]
1,Nc1sc2c(c1C(=O)c1ccc(F)cc1)CCC2,40
2,Nc1sc2c(c1C(=O)c1cccc(Cl)c1)CCC2,56
3,Nc1sccc1C(=O)c1ccccc1,15
4,Nc1sc2c(c1C(=O)c1cccc(Cl)c1)CCCC2,78
5,Nc1sc2c(c1C(=O)c1ccc(Br)cc1)CCC2,20
6,Nc1sc2c(c1C(=O)c1cccc(F)c1)CCCC2,35
7,CCOC(=O)c1c(N)sc2c1CCC2,58
8,Nc1sc2c(c1C(=O)c1cccc(Br)c1)CCCC2,49
9,Nc1sc2c(c1C(=O)c1cccc(Br)c1)CCC2,36
10,Nc1sc2c(c1C(=O)c1ccccc1)CCC2,56
11,Cc1sc(N)c(C(=O)c2cccc(C(F)(F)F)c2)c1C,42
